Screens (PubChem)
In the library only some 4.1% were active in any assay of this set; here they are far more common.
KCNQ1 act: human KCNQ1 channel potentiation or activation; P51787; CHO-K1 KCNQ1, thallium flux FluxOR fluorescence; hits give high values; B-score at 10 µM; hit rate 0.35% among 310,000; AID 2648;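 active = fluorescence ratio B-score, a plate-corrected score, at least three library SD, with initial intensity B-score within 5 SD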
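Assay system: stable KCNQ1 CHO-K1 line; medium: assay buffer, equal DMSO in all wells; timing: 90 min dye loading and 20 min compound exposure, both at room temperature; technique: kinetic FluxOR thallium fluorescence, 10-s 1-Hz baseline, 110-s post-stimulus read; read-out basis: B score of baseline-normalized fluorescence ratio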
KCNK3 block: human KCNK3 channel inhibition, primary screen | hit rate 0.84% among 340,000 | CHO-KCNK3 thallium flux, FluxOR fluorescence; hits give low values | O14649 | B-score at 10 µM;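 active = B-score under library mean minus 4 SD, starting fluorescence ratio at most library mean plus 5 SD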;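 also: more negative B-score means stronger inhibition of thallium flux through KCNK3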
KCNK9 inh: human KCNK9 channel inhibition; HEK293 KCNK9, FluxOR thallium flux fluorescence; hits give low values; AID 488922; B-score at 10 µM; Q9NPC2; hit rate 1.2% among 310,000;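 active = ratio B-score over 3 SD below the library mean, with starting fluorescence within 5 SD of its mean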;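 also: negative B-score means less thallium flux so channel inhibition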
Cl transport mod: KCC2 (human) Cl- transport modulation; Q9H2X9; hit rate 2.2% among 190,000; B-score of Tl+ flux slope (higher = more flux/activation; lower = inhibition) at 10 µM; KCC2 cells, thallium flux FluoZin-2 fluorescence;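 active = thallium flux slope and its plate-corrected score both differing from the plate sample mean at a set confidence after two filtering rounds, in either direction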;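 also: slope of fluorescence scaled to starting intensity during 10 to 20 s after thallium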
KCNQ1 block: blocks the human KCNQ1 potassium channel; B-score at 10 µM; CHO-K1 KCNQ1, FluxOR thallium flux fluorescence; hits give high values; P51787; hit rate 1.3% among 310,000;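 active = compounds whose thallium flux B-score, printed positive for inhibition, exceeds three library SD while starting fluorescence stays within three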;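 also: channel opened by potassium depolarization with thallium stimulus after 20 min compound exposure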
hERG protect: compounds protecting human hERG from proarrhythmic drug block; Q12809; CHO-hERG, FluxOR thallium flux, dofetilide IC70 present; activation (rescue from dofetilide block), less the hit threshold, % at 10 µM; hit rate 0.51% among 310,000; AID 1511;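 active = activation above the mean of controls blocked by dofetilide plus 5 SD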;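 also: thallium influx through hERG after potassium depolarization seen as dye fluorescence rise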
Target sequence (Q12809 whole entry, looked up): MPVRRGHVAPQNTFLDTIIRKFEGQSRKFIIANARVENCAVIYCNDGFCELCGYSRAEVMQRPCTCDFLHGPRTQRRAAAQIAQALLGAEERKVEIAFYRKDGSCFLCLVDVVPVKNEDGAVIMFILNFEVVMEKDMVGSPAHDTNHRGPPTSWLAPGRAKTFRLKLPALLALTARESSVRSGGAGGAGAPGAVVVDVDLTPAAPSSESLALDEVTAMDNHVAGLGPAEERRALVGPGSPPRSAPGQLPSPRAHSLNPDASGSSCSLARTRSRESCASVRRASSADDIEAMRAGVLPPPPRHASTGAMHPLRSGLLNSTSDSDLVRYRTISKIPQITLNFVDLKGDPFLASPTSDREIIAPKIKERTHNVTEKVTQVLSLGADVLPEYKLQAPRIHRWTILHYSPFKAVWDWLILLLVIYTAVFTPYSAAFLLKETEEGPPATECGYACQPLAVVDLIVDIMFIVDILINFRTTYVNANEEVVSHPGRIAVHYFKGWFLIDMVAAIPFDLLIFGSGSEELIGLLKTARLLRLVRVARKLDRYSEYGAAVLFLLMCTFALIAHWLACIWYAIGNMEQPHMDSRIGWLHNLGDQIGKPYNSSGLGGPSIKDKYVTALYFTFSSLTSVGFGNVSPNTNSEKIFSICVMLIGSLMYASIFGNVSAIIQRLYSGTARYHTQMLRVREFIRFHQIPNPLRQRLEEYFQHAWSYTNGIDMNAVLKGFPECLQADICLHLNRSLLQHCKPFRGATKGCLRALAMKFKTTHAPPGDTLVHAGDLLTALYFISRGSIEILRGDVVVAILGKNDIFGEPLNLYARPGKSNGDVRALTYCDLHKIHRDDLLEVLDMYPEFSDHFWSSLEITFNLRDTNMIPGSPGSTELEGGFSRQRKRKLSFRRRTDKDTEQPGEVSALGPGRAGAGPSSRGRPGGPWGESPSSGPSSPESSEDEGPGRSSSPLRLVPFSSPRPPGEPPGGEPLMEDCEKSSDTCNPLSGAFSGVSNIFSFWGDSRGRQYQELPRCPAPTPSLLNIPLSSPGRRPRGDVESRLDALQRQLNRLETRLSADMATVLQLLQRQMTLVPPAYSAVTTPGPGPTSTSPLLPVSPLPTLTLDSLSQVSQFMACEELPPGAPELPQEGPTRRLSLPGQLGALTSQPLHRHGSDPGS
KCNK9 block conf: confirmation of human KCNK9 potassium channel inhibitors; shares compounds with KCNK9 inh; HEK293 KCNK9 cells, FluxOR thallium flux fluorescence; inhibition, % at 10 µM; hit rate 43% among 4,900;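 active = thallium signal inhibited by more than 5 SD of the compound-free buffer control wells, on both duplicate plates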;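 also: 0% = assay buffer control wells without compound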
Kir2-1 spec: mouse Kir2.1 off-target activity of KCNK9 modulators; shares compounds with KCNK9 inh; Kir2.1 cells, FluxOR thallium flux fluorescence; inhibition, % at 10 µM; hit rate 4% among 4,900;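 active = thallium signal drop more than 5 SD beyond the mean of the no-compound control wells, seen in both duplicate plates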;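 also: signal is fluorescence rise after thallium addition divided by baseline fluorescence; plate controls were assay buffer only for no effect and full block by chlorpromazine control for full effect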
KCNK9 uninduced: non-induced cell nonspecific activity of KCNK9 modulators; non-induced KCNK9-HEK293, FluxOR thallium flux; hit rate 40% among 4,900; inhibition, % at 10 µM; shares compounds with KCNK9 inh;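 active = thallium signal drop beyond 5 SD of the untreated control mean, on both duplicate plates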;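 also: plate controls were buffer only IC0 wells for no effect and SID17386958 at its maximal inhibitory level for full effect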
An asterisk follows results filed as active; i = inactive; . = no result given.

SMILES | KCNQ1 act | KCNK3 block | KCNK9 inh | Cl transport mod | KCNQ1 block | hERG protect | KCNK9 block conf | Kir2-1 spec | KCNK9 uninduced
S=C(c1c[nH]c2ccc(Br)cc12)N1CCOCC1 | i | i | -8.72* | 0.141 | i | -9.8 | 50.0%* | i | i
C/C(=N\NC(=S)NCCc1ccccc1)c1ccc(C)cc1 | i | i | i | 2.91* | i | -11.7 | i | i | i
Cc1nnc(Cn2cnc3c2c(=O)n(C)c(=O)n3C)o1 | i | i | i | . | i | -5.2 | . | . | .
O=C(COC(=O)CNC(=O)C1CCCCC1)NCc1ccc(Cl)cc1 | . | i | . | . | . | . | . | . | .
CCN(Cc1nc(-c2ccc(OC)c(OC)c2)no1)C(=O)c1ccc2c(c1)OCO2 | i | i | i | . | i | -6.7 | . | . | .
COc1ccc(CN2CCN(Cc3cccc(Oc4ccccc4)c3)CC2)c(OC)c1OC | i | i | i | . | i | -14.5 | i | i | i
O=c1[nH]cnc2scc(-c3ccc(Br)cc3)c12 | i | i | i | . | i | 3.2 | . | . | .
N#Cc1c(NC(=O)c2ccc([N+](=O)[O-])o2)sc2c1CCC2 | i | i | i | . | i | -1.0 | . | . | .
Cc1ccc(CN2CCN(C(=O)c3cccc4ccccc34)CC2)cc1 | i | i | i | . | i | -11.2 | . | . | .
CCC(CO)n1c(SCc2cc(=O)oc3cc(C)ccc23)nc2ccccc2c1=O (stereo not drawn) | i | i | -12.2* | . | i | -8.8 | 53.0%* | i | 25.5%*
CC(=O)c1nnn(-c2nc(N)nc(N(c3ccccc3)c3ccccc3)n2)c1C | i | i | i | -1.6 | i | -8.1 | . | . | .
CC1Cc2ccccc2N1C(=O)CSc1nc2cc3c(cc2cc1C#N)OCO3 (stereo not drawn) | . | i | . | 0.516 | . | . | . | . | .
Cc1ccc(/C(=N\O)c2oc3c(C)c4oc(=O)cc(C)c4cc3c2C)cc1 | i | i | -9.32* | 0.52 | 8* | -5.8 | 28.0%* | i | 44.5%*
COc1cc(-c2nc(-c3ccccc3)c(-c3cc([N+](=O)[O-])ccc3C)[nH]2)cc(OC)c1OC | i | -11.5* | -13.5* | 0.425 | 9* | -6.7 | 60.0%* | i | 23.5%*
CCOc1ccc2[nH]c(=O)c(CN(Cc3cccs3)Cc3nnnn3C(C)(C)CC)cc2c1 | i | -9.91* | -9.72* | -1.29 | i | -18.4 | 34.5%* | i | i
Cc1ccc([N+](=O)[O-])cc1N1C(=O)CS/C1=N\NC(=O)c1cccnc1 | i | i | i | 1.48 | i | -8.8 | . | . | .
Cc1c(C)n(CC(O)CN2CCOCC2)c2ccccc12 (stereo not drawn) | i | i | i | 1.29 | i | -4.5 | . | . | .
Cc1cc(S(=O)(=O)N2CCOCC2)ccc1OCC(=O)N1CCCC1 | i | i | i | . | i | -2.3 | . | . | .
CC(=O)N1CC(c2ccccc2)C(c2ccc(Cl)cc2)=N1 (stereo not drawn) | i | i | -8.95* | -1.05 | i | -7.0 | i | i | i
CC(C)c1cccc(C(C)C)c1NC(=O)CN1C(=O)NC2(CCCC2)C1=O | i | i | i | . | i | -1.8 | . | . | .
COc1cccc(-c2nn(C)c3sc(C(=O)NCc4ccc(C)o4)cc23)c1 | i | i | -13.7* | -0.936 | i | -19.7 | 48.5%* | i | 30.0%*
O=C(NCCS(=O)(=O)c1ccc(Br)cc1)c1ccc(Cl)cc1Cl | i | i | i | . | i | -1.9 | . | . | .
CCC(Cc1ccccc1)NC(=O)CCNS(=O)(=O)c1cc(Br)cnc1N (stereo not drawn) | i | i | i | . | i | -12.0 | . | . | .
CCn1nc([N+](=O)[O-])c(C(C#N)c2nc3ccccc3n2C)c(Cl)c1=O (stereo not drawn) | i | i | i | -2.29 | i | -3.0 | . | . | .
Cc1ccc(S(=O)(=O)NN/C(=N/S(=O)(=O)c2ccccc2)c2ccccc2)cc1 | i | i | i | -0.225 | i | -12.6 | . | . | .
SMILES | KCNQ1 act | KCNK3 block | KCNK9 inh | Cl transport mod | KCNQ1 block | hERG protect | KCNK9 block conf | Kir2-1 spec | KCNK9 uninduced
Cc1ccc(C(=O)COC(=O)CSc2cccc3cccnc23)c(C)c1 | i | i | i | -0.5 | i | -8.3 | i | i | i
CSc1ccc(C(=O)C2CCCN(Cc3cccn3-c3cccnc3)C2)cc1 (stereo not drawn) | i | i | i | . | i | -0.6 | i | i | i
Cc1noc(NS(=O)(=O)c2ccc(NC(=O)c3ccccc3NS(=O)(=O)c3ccc(F)cc3)cc2)c1C | . | i | . | . | . | . | . | . | .
Cc1ccc(N(Cc2cc(=O)[nH]c3ccccc23)C(=O)CCl)c(C)c1 | i | i | i | . | i | -8.7 | . | . | .
O=C(Cn1cnc2ccccc21)c1ccc(Cl)cc1 | i | i | i | . | i | -5.3 | . | . | .
CSc1nc(C(=O)N2CCc3c([nH]c4ccccc34)C2c2ccccn2)cs1 (stereo not drawn) | i | i | -9.69* | -0.723 | i | -6.7 | 49.0%* | i | 29.0%*
O=C(CN1C(=O)S/C(=C\c2ccccn2)C1=O)Nc1ccccc1 | i | i | i | . | i | -7.6 | . | . | .
CS(=O)(=O)c1ccc(N2CCN(c3ccccn3)CC2)c([N+](=O)[O-])c1 | i | i | i | . | i | -4.3 | . | . | .
Cc1ccc(C(=O)NC(Cc2cccc(C(F)(F)F)c2)C(=O)O)cc1 (stereo not drawn) | . | i | . | . | . | . | . | . | .
COc1ccc(-c2nn(-c3ccccc3F)cc2CNCCn2nc(C)cc2C)cc1 | i | i | i | . | i | -15.6 | i | i | i
Cc1ccc(C(=O)c2coc3c2C(=O)C(=O)c2ccccc2-3)cc1 | i | i | -9.36* | -0.371 | i | -9.1 | i | i | i
CC(Oc1ccc(F)cc1)C(=O)Nc1ccccc1N1CCCCC1 (stereo not drawn) | i | i | -8.46* | . | 6* | -13.2 | 52.5%* | 46.5%* | 31.5%*
CC1CCCN(CCCN2C(=O)C3C(C(=O)Nc4cccc(Cl)c4)C4C=CC3(O4)C2C(=O)NC2CCCCC2)C1 (stereo not drawn) | i | i | i | . | i | -11.0 | . | . | .
COc1cc2ccc(=O)oc2c(CC=C(C)C)c1OC | i | i | i | -1.02 | i | -10.2 | . | . | .
O=S(=O)(Nc1ncccn1)c1ccc(F)cc1 | i | i | i | . | i | -3.4 | . | . | .
